Measured values: PMC3076219 (European journal of immunology, 2009)

Key:
CXCR2 [1] = assay: CXCR2 surface expression on neutrophils, flow cytometry; assay type: cell-based, human
CXCR1 [2] = assay: CXCR1 surface expression on neutrophils, flow cytometry; assay type: cell-based, human
Summary of the method: (§1)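 Human blood neutrophils were isolated by dextran sedimentation and Ficoll (>95% CD16+) and held at 5×10^6/mL in RPMI 1640 with 1% FBS. They were treated 3h with a dose series (test peptide 1–10 µM; chemokines 1, 5, 10, 50 nM) or with 5 µM for 0.5–3h. Cells were blocked in 10% human serum and stained with anti-CXCR1-APC/anti-CXCR2-FITC or anti-P2X7-FITC, plus anti-CD16. Read-out was flow cytometry GMFI.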

P2X7 = P2X7 surface expression on neutrophils, flow cytometry; assay type: cell-based, human; conditions: LL-37 treated neutrophils, 3h; Fig. 2D
Summary of the method: as §1

neutrophils = assay: Calcium mobilization of neutrophils; assay type: cell-based, human
CXCR1 [3] = assay: Calcium mobilization in HEK293/CXCR1 cells; assay type: cell-based, human; conditions: Indo-1; Fig. 7A-B
Summary of the method: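 CXCR1-transfected HEK293 cells were loaded with 5 µM Indo-1-AM in 5 µM pluronic F-127/PBS for 30 min at RT. They were washed in cold PBS, spun at 200 × g for 10 min at 4 °C and suspended in PBS with calcium and magnesium. Stimulation followed baseline recording. Flow cytometric [Ca2+]i was read as the 405:485 nm emission ratio with 351 nm excitation. Three independent experiments.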

[4] = system: CXCR1 transfected HEK293 cells; assay: Secondary necrosis of CXCR1 transfected HEK293 cells; assay type: cell-based; conditions: Supporting information Fig. 4
CXCR2 [5] = conditions: LL-37 treated neutrophils; ref [15]; cited from earlier work

Substance: LL-37: ~4.5 kD active α-helical peptide, C-terminal domain of human cathelicidin hCAP18
- down-regulation of CXCR2 in time course compared to untreated controls (CXCR2 [1]; LL-37 5 µM, at 3h, p<0.001, Fig. 1B, four independent experiments): 50%
- CXCR2 surface expression at 10 µM (CXCR2 [1]; LL-37 10 µM, 3h): a further reduction was observed at 10 µM
- CXCR1 surface expression, time course (CXCR1 [2]; LL-37 5 µM, 0.5-3h, Fig. 1C): not affected by LL-37 treatment
- CXCR1 down-regulation at 10 µM (CXCR1 [2]; LL-37 10 µM, 3h): does not down-regulate CXCR1
- P2X7 surface expression (P2X7): up-regulate the expression of P2X7
- [Ca2+]i pattern, dose response (neutrophils; LL-37 1 µM, 2.5 µM, 5 µM, 10 µM, Indo-1, Fig. 3A): a rapid rise followed by a slightly declining plateau region
- [Ca2+]i duration (neutrophils; LL-37, 600s recording time, Fig. 3A): sustained calcium mobilization over the 600s recording time
- return of Ca2+ response to baseline, neutrophils (neutrophils; LL-37, Fig 3A): returns to baseline for THP-1 cells, but not for neutrophils and monocytes
- calcium flux response in the absence of extracellular Ca2+ (neutrophils; PBS without calcium and magnesium, LL-37 5 µM, WKYMVm 5 µM, ATP 5 µM, Fig. 3C): only the WKYMVm peptide is capable of generating a calcium flux response
- calcium mobilization in CXCR1 transfected HEK293 cells (CXCR1 [3]): only CXCL8 gave a response
- generation of secondary necrotic cells, HEK293/CXCR1 [4]: generation of secondary necrotic cells
- down-regulation among 21 cell surface markers (CXCR2 [5]): only CXCR2 was specifically down-regulated
